≈ marks a conversion by molar mass, not a printed value.
Tests used:
[1] = test system: Priestia megaterium; assay: Antimicrobial activity against Bacillus megaterium ATCC 9885 after 24 hrs by agar well diffusion method; type: functional
How it was run: (§1)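 Agar well diffusion. Inocula of 100 µL: bacteria 1 × 10^8 CFU/mL on nutrient agar, yeast 1 × 10^6 CFU/mL on Sabouraud dextrose agar, fungi 1 × 10^4 spore/mL on potato dextrose agar. 10 mm wells received 100 µL of compound at 100 mg/mL in DMSO. Bacteria incubated 24 h at 37 °C, fungi 48 h at 28 °C. Controls were DMSO, ciprofloxacin 50 µg/mL and ketoconazole 50 µg/mL. Inhibition zone diameter in mm, scored N.A. to ++++, average of triplicates.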

[2] = test system: Klebsiella pneumoniae; assay: Antimicrobial activity against Klebsiella pneumoniae ATCC 13883 after 24 hrs by agar well diffusion method; type: functional; how it was run: as §1
[3] = Antioxidant activity in rat erythrocytes assessed as inhibition of peroxyl radicals-induced hemolysis at 2 mM after 2 hrs; type: functional; details: Erythrocyte, read-out: INH
How it was run: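 Rat blood from cardiac puncture, heparinized. Erythrocytes were washed three times in 0.15 M NaCl. A 10% suspension in PBS pH 7.4 was mixed with an equal volume of 200 mM AAPH in PBS containing sample, then shaken at 37 °C for 2 h. Mixture diluted with 8 volumes of PBS and centrifuged; supernatant A540 compared with a water-lysed sample for complete hemolysis. L-ascorbic acid was the positive control. Mean ± SD.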

[4] = test system: Pseudomonas aeruginosa; assay: Antimicrobial activity against Pseudomonas aeruginosa ATCC 27953 after 24 hrs by agar well diffusion method; type: functional; how it was run: as §1
[5] = test system: Staphylococcus aureus; assay: Antimicrobial activity against Staphylococcus aureus ATCC 29213 after 24 hrs by agar well diffusion method; type: functional; how it was run: as §1
[6] = Antioxidant activity assessed as ABTS radical scavenging activity at 2 mM; type: functional
How it was run: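 ABTS (60 µM, 2 mL) was oxidized with MnO2 (25 mg/mL, 3 mL) in 0.1 M phosphate buffer pH 7, then centrifuged and filtered, with A734 adjusted to about 0.5. 50 µL of 2 mM compound in MeOH/phosphate buffer (1:1) was added. Colour loss expressed as % inhibition. L-ascorbic acid was the standard; blank and negative controls used MeOH/buffer.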

[7] = test system: Bacillus subtilis; assay: Antimicrobial activity against Bacillus subtilis ATCC 6633 after 24 hrs by agar well diffusion method; type: functional; how it was run: as §1
[8] = Cytotoxicity against mouse EAC cells assessed as cell viability using trypan blue staining after 2 hrs by hemocytometer analysis; type: functional, cell-based; details: Ehrlich
[9] = test system: Candida albicans; assay: Antimicrobial activity against Candida albicans NRRL Y-477 after 48 hrs by agar well diffusion method; type: functional; how it was run: as §1
[10] = test system: Escherichia coli; assay: Antimicrobial activity against Escherichia coli ATCC 25922 after 24 hrs by agar well diffusion method; type: functional; how it was run: as §1
[11] = test system: Aspergillus niger; assay: Antimicrobial activity against Aspergillus niger after 48 hrs by agar well diffusion method; type: functional; how it was run: as §1

SMILES | diameter of the inhibition zone (DIZ) [1] | diameter of the inhibition zone (DIZ) [2] | percent hemolysis at 2000 µM [3] | diameter of the inhibition zone (DIZ) [4] | diameter of the inhibition zone (DIZ) [5] | inhibition [6] | diameter of the inhibition zone (DIZ) [7] | IC50 [8] | diameter of the inhibition zone (DIZ) [9] | diameter of the inhibition zone (DIZ) [10] | diameter of the inhibition zone (DIZ) [11]
C/C(=N\N=C1\NC(=O)/C(=C/c2ccc(F)cc2)S1)c1nc(-c2ccccc2)[nH]c1C | <=4 mm | <=4 mm | 1.4% | <=4 mm | <=4 mm | 79.2% | <=4 mm | 14.5 µg/mL (≈ 34.6 µM) | <=4 mm | <=4 mm | <=4 mm
CC1=NC(=N/N=C(\C)c2nc(-c3ccccc3)[nH]c2C)/S/C1=N\Nc1ccccc1 | <=4 mm | <=4 mm | 6.4% | <=4 mm | <=4 mm | 44.4% | <=4 mm | 20.2 µg/mL (≈ 48.7 µM) | <=4 mm | <=4 mm | <=4 mm
CC1=NC(=N/N=C(\C)c2nc(-c3ccccc3)[nH]c2C)/S/C1=N\Nc1ccc(Cl)cc1 | <=4 mm | <=4 mm | 1.7% | <=4 mm | <=4 mm | 40.7% | <=4 mm | 20.2 µg/mL (≈ 45 µM) | <=4 mm | <=4 mm | <=4 mm
C/C(=N\NC(=O)/C(C#N)=C\c1cn(-c2ccccc2)nc1-c1cc2ccccc2o1)c1nc(-c2ccccc2)[nH]c1C | <=4 mm | <=4 mm | 5.55% | <=4 mm | <=4 mm | 34.6% | <=4 mm | 125 µg/mL (≈ 227 µM) | <=4 mm | <=4 mm | <=4 mm
C/C(=N\N=C1\N=C(c2cc3ccccc3o2)CS1)c1nc(-c2ccccc2)[nH]c1C | <=4 mm | <=4 mm | 1.9% | <=4 mm | <=4 mm | 39.9% | <=4 mm | 21.5 µg/mL (≈ 52 µM) | <=4 mm | <=4 mm | <=4 mm
O=c1[nH]cc(F)c(=O)[nH]1 [FLUOROURACIL] | – | – | – | – | – | – | – | 1.5 µg/mL (≈ 11.5 µM) | – | – | –
O=C1O[C@H]([C@@H](O)CO)C(O)=C1O [ASCORBIC ACID] | – | – | 0.85% | – | – | 88.6% | – | – | – | – | –
C/C(=N\NC(=O)/C(C#N)=C\c1cn(-c2ccccc2)nc1-c1cccs1)c1nc(-c2ccccc2)[nH]c1C | <=4 mm | <=4 mm | 5.55% | <=4 mm | <=4 mm | 34.6% | <=4 mm | 125 µg/mL (≈ 242 µM) | <=4 mm | <=4 mm | <=4 mm
C/C(=N\N=C1\N=C2N=c3ccccc3=NC2S1)c1nc(-c2ccccc2)[nH]c1C (configuration not stated) | <=4 mm | <=4 mm | 1.1% | <=4 mm | <=4 mm | 37.4% | <=4 mm | 4.25 µg/mL (≈ 10.6 µM) | <=4 mm | <=4 mm | <=4 mm
C/C(=N\NC(=O)CC#N)c1nc(-c2ccccc2)[nH]c1C | <=4 mm | <=4 mm | 3.65% | <=4 mm | <=4 mm | 48.2% | <=4 mm | 125 µg/mL (≈ 445 µM) | <=4 mm | <=4 mm | <=4 mm
C/C(=N/NC(=O)c1cc2ccc(O)cc2oc1=N)c1nc(-c2ccccc2)[nH]c1C | <=4 mm | <=4 mm | 5.55% | <=4 mm | <=4 mm | 4.56% | <=4 mm | 150 µg/mL (≈ 375 µM) | <=4 mm | <=4 mm | <=4 mm
C/C(=N\N=C1\N=C(c2cc3ccccc3oc2=O)CS1)c1nc(-c2ccccc2)[nH]c1C | <=4 mm | <=4 mm | 2.5% | <=4 mm | <=4 mm | 61.6% | <=4 mm | 125 µg/mL (≈ 283 µM) | <=4 mm | <=4 mm | <=4 mm
C/C(=N\N=C1\NC(=O)/C(=C/c2cn(-c3ccccc3)nc2-c2cccs2)S1)c1nc(-c2ccccc2)[nH]c1C | <=4 mm | <=4 mm | 3.45% | <=4 mm | <=4 mm | 76.2% | <=4 mm | 8.25 µg/mL (≈ 15 µM) | <=4 mm | <=4 mm | <=4 mm
CC(=O)N1CCN(c2ccc(OCC3COC(Cn4ccnc4)(c4ccc(Cl)cc4Cl)O3)cc2)CC1 (configuration not stated) [KETOCONAZOLE] | <=4 mm | <=4 mm | – | <=4 mm | <=4 mm | – | <=4 mm | – | >=21 mm | <=4 mm | >=21 mm

Source: ChEMBL document CHEMBL1770090, “Synthesis, antimicrobial, antioxidant, anti-hemolytic and cytotoxic evaluation of new imidazole-based heterocycles” (Eur J Med Chem, 2011)
